Experimental data reported in PMC7647946 (Drug delivery and translational research, 2021).

Tests used:
[1] = test system: pERK1/2 expression in PVN; details: 1-hour ICV infusion, rats with heart failure; ref [23]; cited from earlier work
rats with heart failure = details: cited from earlier work
Organ = type: in vivo, rat; details: healthy rats
Procedure, shortened: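 Male Sprague-Dawley rats (6–8 weeks, 275–300 g), urethane-anaesthetised, with a femoral-vein cannula. Test compound at 0.5 mg/ml in 10% Tween 80/sterile 1X DPBS, 2 ml infused slowly. Brain taken at 1 and 3 h (n=3 per time), rinsed, held at −80° C. 200–400 mg homogenised in DPBS with 7-hydroxyflavone internal standard. Cold-acetonitrile precipitation, N2 drying, mobile-phase reconstitution. HPLC-diode array against naïve-tissue standards; mean ± SD.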

[2] = Pharmacokinetics of PD98059 following IV injection; type: in vivo, rat
Procedure, shortened: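 Male Sprague-Dawley rats, urethane-anaesthetised, received slow femoral-vein infusion of test compound (0.5 mg/ml, 2 ml, 10% Tween 80/DPBS). Blood drawn at 5, 15, 30, 60, 180 and 360 min into K2-EDTA, plasma stored at −80° C. 100 μl plasma spiked with 7-hydroxyflavone, acetonitrile-precipitated, dried and reconstituted. HPLC against naïve-plasma standards; n=3 (n=1 at 6 h). PK Solver 1-/2-compartment fits; non-compartmental AUC0-t.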

[3] = Solubility of PD98059 in the release medium; type: physicochemical; details: 0.4% v/v Tween 80 in 1X DPBS, 37° C
[4] = 1-hour ICV infusion, rats with heart failure, ref [23]
[5] = 1-compartment model, IV 1 mg, healthy rats
[6] = 2-compartment model, IV 1 mg, healthy rats
[7] = non-compartmental analysis, IV 1 mg, healthy rats

In the case of `COc1cccc(-c2cc(=O)c3ccccc3o2)c1N` [PD98059], the “pERK1/2 expression in PVN” value [1] is listed as “decreased”, the “neuronal excitation in PVN” value (rats with heart failure; [4]) is listed as “decreased” and the “renal sympathetic nerve activity” value (rats with heart failure; [4]) is listed as “decreased”. For the same compound, the “plasma norepinephrine (index of overall sympathetic nerve activity)” value (rats with heart failure; chronic (4 week) ICV infusions, heart failure rats, ref [19]) was “reduced”, the “brain PD98059 level” value (Organ; 1 hour after IV 1 mg) was “approximately 410 ng/g” and the “brain PD98059 level” value (Organ; 3 hours after IV 1 mg) was ~76 ng/g. For the same compound, the AUC0-inf [2, 5] was 76774.83 ng·min/mL, the AUC0-t [2, 5] was 76774.82 ng·min/mL and the AUMC [2, 5] was 1716754 ng.min^2/ml. It also gave a C0 [2, 5] of 3433.44 ng/mL, a CI [2, 5] of 13.03 mL/min and a K [2, 5] of 0.045 min⁻¹. It also gave an MRT [2, 5] of 0.3727 h, a T1/2 [2, 5] of 0.258 h and a V [2, 5] of 291.25 mL. For the same compound, the Vss [2, 5] was 291.25 mL, the A [2, 6] was 3236.5 ng/mL and the AUC0-inf [2, 6] was 135064 ng·min/mL. For the same compound, the AUC0-t [2, 6] was 131605.22 ng·min/mL, the AUMC [2, 6] was 11287504.55 ng.min^2/ml and the B [2, 6] was 980.76 ng/mL. It also gave a C0 [2, 6] of 4217.23 ng/mL, a CI [2, 6] of 7.4 mL/min and a K10 [2, 6] of 0.031 min⁻¹. It also gave a K12 [2, 6] of 0.05 min⁻¹, a K21 [2, 6] of 0.031 min⁻¹ and an MRT [2, 6] of 1.393 h. It also gave a V [2, 6] of 237.12 mL, a Vss [2, 6] of 618.76 mL and a α [2, 6] of 0.104 min. The β [2, 6] was 0.0094 min, the AUC0-t ([2]; IV 1 mg PD98059 in solution, NCA) was 142720 ng·min/mL and the “K (elimination rate constant)” value ([2]; non-compartmental analysis, IV 1 mg PD98059 in 10% Tween 80, healthy rats, plasma) was 0.0074 min⁻¹. For the same compound, the AUC0-inf [2, 7] was 152980.9 ng·min/mL, the AUC0-t [2, 7] was 142723.37 ng·min/mL and the AUMC0-inf [2, 7] was 14922241.77 ng.min^2/ml. For the same compound, the “C0 (plasma concentration at 0 time)” value [2, 7] was 3863.5 ng/mL, the “CI (clearance)” value [2, 7] was 6.54 mL/min and the MRT0-inf [2, 7] was 1.626 h. For the same compound, the “V (volume of distribution)” value [2, 7] was 885.82 mL, the “Vss (steady state volume of distribution)” value [2, 7] was 637.62 mL and the “T1/2 (plasma half-life)” value ([2]; non-compartmental analysis, IV 1 mg, healthy rats, plasma) was 1.566 h. The “solubility in release medium” value [3] was “approximately 113 μg/ml”.
